Experimental data from different studies.
Protocols differ between the studies behind these lines.
LGALS4 C-terminal domain: Galectin-4, C-terminal domain (LGALS4, Homo sapiens, UniProt P56470)
CTSB: Cathepsin B (CTSB, Homo sapiens, UniProt P07858)
CDK2: Cyclin-dependent kinase 2 (CDK2, Homo sapiens, UniProt P24941)
PIM1: Serine/threonine-protein kinase pim-1 (PIM1, Homo sapiens, UniProt P11309)
CDK2 with cyclin A2: Cyclin-dependent kinase 2, with cyclin A2 (CDK2, Homo sapiens, UniProt P24941)

CC(=O)NC1C(OC2C(O)C(CO)OC(OC3C(CO)OC(O)C(O)C3O)C2OC2OC(C)C(O)C(O)C2O)OC(CO)C(O)C1O (stereo not drawn) — Kd (LGALS4 C-terminal domain; binding; NMR): 63 µM
CCOC(=O)/C=C/C(=O)[C@H](CC(C)C)NC(=O)[C@H](Cc1ccccc1)NC(=O)[C@H](Cc1ccccc1)N=[N+]=[N-] (mixture of isomers) — IC50 (CTSB; enzyme activity; inhibitor): 0.32 µM
O=C(O)Cc1csc(NC(=O)c2cc3ccccc3[nH]2)n1 — IC50 (CDK2; enzyme activity; inhibitor; ELISA): 1.71 µM
CCCOc1nc(-c2cccc(O)c2)cc(-c2cc3cc(OC)ccc3nc2N2CCOCC2)c1C#N — IC50 (PIM1; enzyme activity; inhibitor): 0.095 µM
CC(C)C[C@H](NC(=O)[C@H](Cc1ccccc1)NC(=O)OCc1ccccc1)C(=O)C=O — IC50 (CTSB; enzyme activity; inhibitor): 4.36 µM
COc1ccc2[nH]c(C(=O)Nc3nc(CC(=O)O)cs3)cc2c1 — IC50 (CDK2; enzyme activity; inhibitor; ELISA): 3.19 µM
CC(=O)Nc1c(N)nc(SCC(=O)N/N=C/c2ccc([N+](=O)[O-])cc2)[nH]c1=O — IC50 (CDK2 with cyclin A2; enzyme activity; inhibitor): 0.189 µM
CC(C)Oc1ccc(S(=O)(=O)c2ccc(Oc3cc(OCC(N)=O)c(C(=O)C(Cl)Cl)cc3[N+](=O)[O-])cc2)cc1 — IC50 ([Pyruvate dehydrogenase (acetyl-transferring)] kinase isozyme 4, mitochondrial (PDK4, Homo sapiens, UniProt Q16654); enzyme activity; inhibitor; ATP luminescence): 17.2 µM
CCOc1nc(-c2cccc(O)c2)cc(-c2cc3cc(OC)ccc3nc2N2CCOCC2)c1C#N — IC50 (PIM1; enzyme activity; inhibitor): 0.11 µM
CC(=O)c1nn(-c2ccc(C)cc2)/c(=N/N=C(\C)c2ccc(NC(=O)c3ccccc3)cc2)s1 — IC50 (Cyclin-dependent kinase 8, with cyclin C (CDK8, Homo sapiens, UniProt P49336); enzyme activity; inhibitor): 0.267 µM
COc1cc(N2CCC(N3CCN(C)CC3)CC2)ccc1Nc1ncc(Cl)c(Nc2ccccc2P(C)(C)=O)n1 — Ki (Multidrug and toxin extrusion protein 1 (SLC47A1, Homo sapiens, UniProt Q96FL8); transporter uptake; inhibitor): 0.78 µM
Nc1ccccc1NC(=O)c1ccc(CNc2ccc(NC3=C(Cl)C(=O)c4cccnc4C3=O)cc2)cc1 — IC50 (M-phase inducer phosphatase 3 (Homo sapiens, UniProt P30307); enzyme activity; inhibitor): 0.23 µM
Cc1ccc2oc(=O)cc(NCCO)c2c1 — IC50 (Alpha-1A adrenergic receptor (Adra1a, Rattus norvegicus, UniProt P43140); calcium signal; antagonist): 1820 µM
NCCCNc1ncnc2c1ncn2[C@@H]1O[C@H](CN(CC#Cc2cccc(C(N)=O)c2)CC[C@H](N)C(=O)O)[C@@H](O)[C@H]1O — IC50 (Nicotinamide N-methyltransferase (NNMT, Homo sapiens, UniProt P40261); enzyme activity; inhibitor; fluorescence): 0.15 µM
C[C@H]1C[C@H]2[C@@H]3CCC4=CC(=O)C=C[C@]4(C)[C@@]3(Cl)[C@@H](O)C[C@]2(C)[C@@]1(O)C(=O)CO — EC50 (ADGRG3 (Homo sapiens, UniProt Q86Y34); β-arrestin recruitment; agonist): 3.49 µM
CC1OC(OC2C(OC3C(CO)OC(O)C(O)C3O)OC(CO)C(O)C2OC2OC(CO)C(O)C(O)C2O)C(O)C(O)C1O (stereo not drawn) — Kd (LGALS4 C-terminal domain; binding; NMR): 170 µM
CCOC(=O)[C@H]1O[C@@H]1C(=O)N[C@@H](CC(C)C)C(=O)NCCC(C)C — IC50 (CTSB; enzyme activity; inhibitor): 0.012 µM
CC(=O)Nc1c(N)nc(SCC(=O)NN)[nH]c1=O — IC50 (CDK2 with cyclin A2; enzyme activity; inhibitor): 0.172 µM
